Laboratory results taken from ChEMBL document CHEMBL1157900, “Bivalent 5,8,9,13b-tetrahydro-6H-isoquino[1,2-a]isoquinolines and -isoquinolinium salts: novel heterocyclic templates for butyrylcholinesterase inhibitors” (Bioorg Med Chem Lett, 2010).
Calls of active or inactive are those of the source. The rule behind the calls is not given here.

Key:
Cholinesterase = Cholinesterase (Equus caballus, UniProt P81908); experiment: Inhibition of Equine serum BChE after 2 mins by colorimetric Ellman assay
Cholinesterase, sequence (P81908 whole entry): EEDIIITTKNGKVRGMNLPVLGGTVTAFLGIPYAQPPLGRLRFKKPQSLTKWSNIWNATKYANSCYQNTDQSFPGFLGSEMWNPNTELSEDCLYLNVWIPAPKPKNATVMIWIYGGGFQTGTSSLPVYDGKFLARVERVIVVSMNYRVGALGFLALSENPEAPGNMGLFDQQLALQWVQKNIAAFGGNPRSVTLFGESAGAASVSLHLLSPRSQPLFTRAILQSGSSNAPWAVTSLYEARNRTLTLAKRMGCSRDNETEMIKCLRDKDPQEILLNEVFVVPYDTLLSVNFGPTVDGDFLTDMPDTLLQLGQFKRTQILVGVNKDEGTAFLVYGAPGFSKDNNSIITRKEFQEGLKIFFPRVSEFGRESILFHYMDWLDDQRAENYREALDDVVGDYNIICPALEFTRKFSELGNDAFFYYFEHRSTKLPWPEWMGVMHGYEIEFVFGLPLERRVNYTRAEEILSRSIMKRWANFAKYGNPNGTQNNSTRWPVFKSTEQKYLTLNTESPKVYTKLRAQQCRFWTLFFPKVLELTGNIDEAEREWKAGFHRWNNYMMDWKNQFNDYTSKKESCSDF

[1] = Selectivity ratio of IC50 for Electric eel AChE to IC50 for equine serum BChE
[2] = Cytotoxicity against human U87MG cells assessed as cell viability after 24 hrs by MTT assay; type: cell-based, U-87MG ATCC
In short: (§1)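 Photometric MTT cell-viability readout after compound exposure of human neuronal (SH-SY5Y) or glial (MG-U87) cells. CC50 reported as mean ± SD of at least three experiments, each run in triplicate.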

[3] = Cytotoxicity against human SH-SY5Y cells assessed as cell viability after 24 hrs by MTT assay; type: cell-based; in short: as §1
Acetylcholinesterase = Acetylcholinesterase (Electrophorus electricus, UniProt O42275); experiment: Inhibition of Electric eel AChE after 2 mins by colorimetric Ellman assay
Acetylcholinesterase, sequence (O42275 whole entry): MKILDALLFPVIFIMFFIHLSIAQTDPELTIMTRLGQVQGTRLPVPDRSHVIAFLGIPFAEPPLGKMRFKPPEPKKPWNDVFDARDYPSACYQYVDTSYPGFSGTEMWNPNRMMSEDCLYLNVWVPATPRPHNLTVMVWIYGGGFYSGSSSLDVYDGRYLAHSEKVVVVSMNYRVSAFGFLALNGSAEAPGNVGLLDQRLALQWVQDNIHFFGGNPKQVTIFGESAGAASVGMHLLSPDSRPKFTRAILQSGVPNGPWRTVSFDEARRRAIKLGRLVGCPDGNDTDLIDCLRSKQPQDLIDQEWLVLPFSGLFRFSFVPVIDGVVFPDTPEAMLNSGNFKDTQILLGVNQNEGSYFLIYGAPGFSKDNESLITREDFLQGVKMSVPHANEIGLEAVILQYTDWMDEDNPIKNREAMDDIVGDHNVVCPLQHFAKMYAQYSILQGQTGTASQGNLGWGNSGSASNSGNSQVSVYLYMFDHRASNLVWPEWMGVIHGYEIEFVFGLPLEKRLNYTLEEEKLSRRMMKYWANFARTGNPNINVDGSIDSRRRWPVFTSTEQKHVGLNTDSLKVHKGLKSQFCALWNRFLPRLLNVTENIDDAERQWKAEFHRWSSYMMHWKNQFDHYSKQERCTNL

[4] = target: Cholinesterase (Equus caballus) (UniProt P81908); experiment: Reversible inhibition of Equine serum BChE by Lineweaver-Burke plot
Cholinesterase (Equus caballus), sequence (P81908 whole entry): as the sequence (P81908 whole entry) above
In short: (§2)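 Equine serum BChE. Substrate-velocity curves were recorded at various substrate concentrations, each at several fixed inhibitor concentrations. Data were plotted as reciprocal velocity against reciprocal substrate concentration (Lineweaver-Burk). Km was taken as the negative reciprocal of the x-intercept and Vmax as the reciprocal of the y-intercept, then compared across inhibitor concentrations.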

[5] = target: Cholinesterase (Equus caballus) (UniProt P81908); experiment: Competitive inhibition of Equine serum BChE by Lineweaver-Burke plot; in short: as §2

| Structure (SMILES) | IC50 (Cholinesterase; read-out: IC50) | Ratio IC50 [1] | CC50 at 24 h [2] | CC50 at 24 h [3] | IC50 (Acetylcholinesterase; read-out: IC50) | IC50 (Acetylcholinesterase; read-out: pIC50 (converted)) | inhibition [4] | inhibition [5] | IC50 (Cholinesterase; read-out: pIC50 (converted)) |
| --- | --- | --- | --- | --- | --- | --- | --- | --- | --- |
| c1ccc2c(c1)CCN1CCc3cc(OCCCCOc4ccc5c(c4)CCN4CCc6ccccc6C54)ccc3C21 (centres undefined) | 0.017 µM | 76.2 | 19.5 µM | 6.35 µM | 1.1 µM |  |  |  |  |
| CN1CCc2ccccc2Cc2ccc(OCCCOc3ccc4c(c3)CCN(C)CCc3ccccc3C4)cc2CC1 | 0.14 µM | 34 |  |  | 4.8 µM |  |  |  |  |
| c1ccc2c(c1)CCN1CCc3cc(OCCCOc4ccc5c(c4)CCN4CCc6ccccc6C54)ccc3C21 (centres undefined) | 0.15 µM | 30.8 | 26.9 µM | 8.94 µM | 4.5 µM |  |  |  |  |
| CN1CCc2ccccc2Cc2ccc(OCCCCCCCCOc3ccc4c(c3)CCN(C)CCc3ccccc3C4)cc2CC1 | 0.21 µM | 9.9 |  |  | 2 µM |  |  |  |  |
| C[N+]12CCc3ccccc3C1c1ccc(OCCCCCOc3ccc4c(c3)CC[N+]3(C)CCc5ccccc5C43)cc1CC2 (centres undefined) | 0.047 µM | 5.9 |  |  | 0.28 µM |  |  |  |  |
| COc1ccc2c(c1)CCN1CCc3ccccc3C21 (centres undefined) | > 10000 µM |  | 775 µM | 171 µM | > 10000 µM |  |  |  |  |
| c1ccc2c(c1)CCN1CCc3cc(OCCCCCOc4ccc5c(c4)CCN4CCc6ccccc6C54)ccc3C21 (centres undefined) | 0.017 µM | 38.3 | 8.7 µM |  | 0.65 µM | 0.308 µM |  |  |  |
| C[N+]12CCc3ccccc3C1c1ccc(OCCCOc3ccc4c(c3)CC[N+]3(C)CCc5ccccc5C43)cc1CC2 (centres undefined) | 0.16 µM |  |  |  | 0.45 µM |  |  |  |  |
| C[N+]12CCc3ccccc3C1c1ccc(OCCCCOc3ccc4c(c3)CC[N+]3(C)CCc5ccccc5C43)cc1CC2 (centres undefined) | 0.051 µM | 8.8 |  |  | 0.39 µM |  |  |  |  |
| COc1ccc2c(c1)CC[N+]1(C)CCc3ccccc3C21 (centres undefined) | 6.4 µM | 1.4 |  |  | 8.8 µM |  |  |  |  |
| C[N+]12CCc3ccccc3C1c1ccc(OCCCCCCOc3ccc4c(c3)CC[N+]3(C)CCc5ccccc5C43)cc1CC2 (centres undefined) | 0.027 µM | 5.6 |  |  | 0.15 µM |  |  |  |  |
| COc1ccc2c(c1)CCN(C)CCc1ccccc1C2 | > 10000 µM |  |  |  | > 10000 µM |  |  |  |  |
| c1ccc2c(c1)CCN1CCc3cc(OCCCCCCOc4ccc5c(c4)CCN4CCc6ccccc6C54)ccc3C21 (centres undefined) | 0.014 µM | 48.9 | 20.7 µM | 7.4 µM | 0.69 µM |  | Active | Active |  |
| c1ccc2c(c1)CCN1CCc3cc(OCCCCCCCCOc4ccc5c(c4)CCN4CCc6ccccc6C54)ccc3C21 (centres undefined) | 0.68 µM | 3 | 42 µM | 19.2 µM | 1.2 µM |  |  |  |  |
| c1ccc2c(c1)CCN1CCc3cc(OCCCCCCCCCCCCOc4ccc5c(c4)CCN4CCc6ccccc6C54)ccc3C21 (centres undefined) | 0.92 µM | 4.2 | 46.6 µM |  | 4.1 µM |  |  |  |  |
| C[N+]12CCc3ccccc3C1c1ccc(OCCCCCCCCOc3ccc4c(c3)CC[N+]3(C)CCc5ccccc5C43)cc1CC2 (centres undefined) | 0.11 µM | 2.5 |  |  | 0.28 µM |  |  |  |  |
| C[N+]12CCc3ccccc3C1c1ccc(OCCCCCCCCCCCCOc3ccc4c(c3)CC[N+]3(C)CCc5ccccc5C43)cc1CC2 (centres undefined) | 0.036 µM | 3.4 |  |  | 0.12 µM |  |  |  | 0.0353 µM |
